Reference: ChEMBL document CHEMBL1133536, “Cation substitution in cationic phosphonolipids: a new concept to improve transfection activity and decrease cellular toxicity” (J Med Chem, 2000)
“And” between values parts separate entries of the source, which are not always exact repeats. Equal values may be shown once.

Experiments:
[1] = molecular target: T1, Aspartate aminotransferase, mitochondrial (Mus musculus) (UniProt P05202); assay: Toxicity index as ratio of serum ASAT levels in transfected and control mice; assay type: functional
T1 sequence (whole entry): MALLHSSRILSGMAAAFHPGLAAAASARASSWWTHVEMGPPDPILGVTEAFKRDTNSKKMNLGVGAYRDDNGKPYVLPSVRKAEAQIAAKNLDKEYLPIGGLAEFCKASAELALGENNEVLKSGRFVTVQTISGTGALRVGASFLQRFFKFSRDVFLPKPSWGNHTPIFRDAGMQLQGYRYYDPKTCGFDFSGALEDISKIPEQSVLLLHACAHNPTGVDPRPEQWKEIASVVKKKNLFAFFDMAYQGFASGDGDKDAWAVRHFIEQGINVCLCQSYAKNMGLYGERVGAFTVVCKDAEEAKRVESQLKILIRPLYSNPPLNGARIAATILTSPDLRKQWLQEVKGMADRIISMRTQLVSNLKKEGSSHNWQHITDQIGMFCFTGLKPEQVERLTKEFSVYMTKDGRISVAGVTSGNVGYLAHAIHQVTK
In short: (§1)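 Female Swiss mice, 6 weeks old, given one 200 µL tail-vein injection of cationic phosphonolipid/pTG11033 lipoplexes (lipid:DNA charge ratio 4, 50 µg DNA per animal). Lipoplexes were held 30 min at room temperature beforehand. Serum was taken from coagulated blood 24 h later and transaminases measured on an automated analyser. Results are mean (SEM) of 6 animals. TI = transfected/control mouse transaminase level.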

[2] = In vivo toxic effect of alanine aminotransferase (ALAT) was determined 24 hr after mice were injected with 50 microg of pTG11033 plasmid complexed with compound into serum without co-lipid; assay type: ADME, organism-based; settings: mouse; in short: as §1
[3] = molecular target: T1, Aspartate aminotransferase, mitochondrial (Mus musculus); assay: In vivo toxic effect as serum aspartate aminotransferase (ASAT) 24 hr after cholesterol complexed 50 ug pTG11033 plasmid injection into mice; assay type: functional, organism-based; in short: as §1
[4] = molecular target: T1, Aspartate aminotransferase, mitochondrial (Mus musculus); assay: In vivo toxic effect as serum aspartate aminotransferase (ASAT) 24 hr after DOPE complexed 50 ug pTG11033 plasmid injection into mice; assay type: functional, organism-based; in short: as §1
[5] = molecular target: T1, Aspartate aminotransferase, mitochondrial (Mus musculus); assay: In vivo toxic effect as serum aspartate aminotransferase (ASAT) 24 hr after 50 ug pTG11033 plasmid injection without co-lipid into mice; assay type: functional, organism-based; in short: as §1
[6] = In vivo toxic effect of alanine aminotransferase (ALAT) was determined 24 hr after mice were injected with 50 microg of pTG11033 plasmid complexed with compound into serum with DOPE; assay type: ADME, organism-based; settings: mouse; in short: as §1
[7] = (§2) In vivo toxic effect of alanine aminotransferase (ALAT) was determined 24 hr after mice were injected with 50 microg of pTG11033 plasmid complexed with compound into serum with cholesterol; assay type: ADME, organism-based; set-up: unit not given beside the values; settings: mouse; in short: as §1
[8] = as §2; assay type: ADME, organism-based; settings: mouse; in short: as §1

Row | Compound | TI [1] | Toxicity [2] | Toxicity [3] | Toxicity [4] | Toxicity [5] | Toxicity [6] | Toxicity [7] | Toxicity [8]
1 | CCCCCCCCCCCCCCOP(=O)(C[N+](C)(C)C)OCCCCCCCCCCCCCC.[I-] | 1.12 [middle of 4 runs] | 25 | 75 | 130 | 80 | 31 | 24 | –
2 | CCCCCCCC/C=C/CCCCCCCCOP(=O)(C[N+](C)(C)C)OCCCCCCCC/C=C/CCCCCCCC.[I-] | – | 250 | 225 | 125 | 900 | 30 | 70 | –
3 | CCCCCCCC/C=C\CCCCCCCC(=O)OCC(C[N+](C)(C)C)OC(=O)CCCCCCC/C=C\CCCCCCCC.[Cl-] (stereo not given) | – | 70 | 255 | 275 | 657 | 74 | 37 | –
4 | CCCCCCCCCCCCCCOP(=O)(CC[As+](C)(C)C)OCCCCCCCCCCCCCC.[I-] | 1.47 [middle of 4 runs] | 26 | 190 | 155 | 79 | 34 | – | 41
5 | CCCCCCCCCCCCCCOP(=O)(CC[P+](C)(C)C)OCCCCCCCCCCCCCC.[I-] | 1.69 (2×) and 2.39 and 2.45 | 55 | 174 | 145 | 120 | 39 | 34 | –
6 | CCCCCCCC/C=C/CCCCCCCCOP(=O)(CC[P+](C)(C)C)OCCCCCCCC/C=C/CCCCCCCC.[I-] | – | 35 | 685 | 646 | 250 | 65 | – | 184
7 | CCCCCCCC/C=C/CCCCCCCCOP(=O)(CC[As+](C)(C)C)OCCCCCCCC/C=C/CCCCCCCC.[I-] | – | 35 | 600 | 303 | 225 | 36 | 172 | –
